{"source": "paper PMC8526916", "about": "(International Journal for Parasitology: Drugs and Drug …, 2021)", "key": {"BKI-1294 plasma exposure": {"test": "BKI-1294 plasma exposure", "assay_type": "in vivo, sheep", "conditions": "G1", "method_in_brief": "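Rasa Aragonesa ewes (12 months, seronegative), challenged i.v. with Nc-Spain7 tachyzoites. From 48 h pi, test compound was given orally by oro-ruminal probe at 100 mg/kg, 5 doses every other day. Heparinized blood was sampled at set times and plasma analysed by LC-MS/MS. Troughs were taken 48 h after each dose; values are mean ± S.D.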"}, "[1]": {"test": "Plasma protein binding by equilibrium dialysis, mouse plasma", "assay_type": "in vitro ADME", "conditions": "5 μM", "method_in_brief": "(§1)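 Test compound in DMSO was spiked into plasma at 5 μM; an aliquot of spiked plasma served as the 100% recovery standard. Samples were matrix-matched, extracted in 80% acetonitrile with internal standard and quantified by UPLC-MS/MS. Fraction bound = bound/(unbound + bound), corrected for matrix dilution.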"}, "[2]": {"test": "Plasma protein binding by equilibrium dialysis, rat plasma", "assay_type": "in vitro ADME", "conditions": "5 μM", "method_in_brief": "as §1"}, "[3]": {"test": "Plasma protein binding by equilibrium dialysis, dog plasma", "assay_type": "in vitro ADME", "conditions": "5 μM", "method_in_brief": "as §1"}, "[4]": {"test": "Plasma protein binding by equilibrium dialysis, human plasma", "assay_type": "in vitro ADME", "conditions": "5 μM", "method_in_brief": "as §1"}, "[5]": {"test": "Safety monitoring of treated pregnant sheep", "assay_type": "in vivo", "method_in_brief": "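Infected pregnant ewes received test compound orally at 100 mg/kg, 5 doses every other day from 48 h pi; uninfected controls received vehicle. A veterinarian observed animals daily for faecal consistency, blood in faeces and behavioural changes. Rectal temperature was taken daily to day 14 pi, then weekly; >40 °C counted as fever.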"}, "[6]": {"tested_on": "Neospora caninum Nc-Spain7 tachyzoites", "test": "Rectal temperatures and fever in N. caninum-infected pregnant sheep", "assay_type": "in vivo", "conditions": "days 5, 7 and 9 pi"}, "IFNγ": {"tested_on": "IFNγ", "test": "Peripheral blood cell stimulation assay, IFNγ production", "assay_type": "in vivo, sheep", "method_in_brief": "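Heparinized jugular blood from dams was sampled before infection, at 3, 5, 7 and 10 days pi, then weekly. Blood was cultured with soluble N. caninum antigen or ConA for 24 h at 37 °C, 5% CO2, and IFNγ measured in supernatants by enzyme immunoassay. Analysis: repeated-measures two-way ANOVA to day 28 pi, one-way ANOVA afterwards; mean ± S.D.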"}, "[7]": {"tested_on": "N. caninum soluble antigens", "test": "In-house indirect ELISA, IgG against N. caninum soluble antigens in dams", "assay_type": "in vivo, sheep", "method_in_brief": "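Dam sera were collected before infection, at 3, 5, 7 and 10 days pi, then weekly. Plates were coated with soluble N. caninum antigen and blocked; sera were diluted 1:100 in 1% BSA in PBS with 0.05% Tween 20. Detection used HRP anti-goat/sheep IgG (1:20000) with ABTS, stopped with 0.3 M oxalic acid, read at OD405 and expressed as RIPC. Analysis: repeated-measures two-way ANOVA to day 28 pi, one-way ANOVA after.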"}, "NcSAG1": {"tested_on": "NcSAG1", "test": "Commercial TgSAG1 ELISA, anti-NcSAG1 IgG in dams", "assay_type": "in vivo, sheep", "conditions": "days 21 (P < 0.01) and 42 pi (P < 0.05)"}, "[8]": {"tested_on": "Neospora caninum Nc-Spain7 tachyzoites", "test": "Foetal survival in pregnant sheep infected with N. caninum at mid-pregnancy", "assay_type": "in vivo"}, "Neospora caninum": {"tested_on": "Neospora caninum", "test": "qPCR parasite burden in placentomes and foetal brain", "assay_type": "in vivo", "conditions": "aborted sheep", "method_in_brief": "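DNA was extracted by paramagnetic-particle capture from 50–100 mg of foetal brain (three replicates each) and six placental samples per dam. Samples were screened by nested Nc5-PCR (337 bp product), with 10, 1 and 0.1 tachyzoite-equivalent controls in 100 ng sheep DNA and an uninfected-group negative. PCR-positive samples were quantified by real-time PCR; burdens compared by Mann–Whitney test.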"}, "[9]": {"tested_on": "Toxoplasma gondii oocysts", "conditions": "sheep infected with T. gondii oocysts during pregnancy; ref Sánchez-Sánchez et al., 2019; cited from earlier work"}, "Nc-Spain7 isolate": {"tested_on": "Nc-Spain7 isolate", "conditions": "in vitro, ref Winzer et al., 2015; cited from earlier work"}, "[10]": {"conditions": "mice; ref Vidadala et al., 2016; cited from earlier work"}, "[11]": {"conditions": "ref Schaefer et al., 2016; cited from earlier work"}, "[12]": {"conditions": "pregnant sheep; ref Sánchez-Sánchez et al., 2019; cited from earlier work"}}}
{"smiles": "CCOc1ccc2cc(-c3nn(CC4CCN(C)CC4)c4ncnc(N)c34)ccc2c1", "note": "[BKI-1294]", "values": [{"measurement": "trough plasma concentrations", "setting": "BKI-1294 plasma exposure; 48 h after 1st oral dose of 100 mg/kg", "value": "0.7 ± 0.4", "unit": "µM"}, {"measurement": "trough plasma concentrations", "setting": "BKI-1294 plasma exposure; 48 h after 2nd oral dose of 100 mg/kg", "value": "0.7 ± 0.4", "unit": "µM"}, {"measurement": "trough plasma concentrations", "setting": "BKI-1294 plasma exposure; 48 h after 3rd oral dose of 100 mg/kg", "value": "0.9 ± 0.5", "unit": "µM"}, {"measurement": "trough plasma concentrations", "setting": "BKI-1294 plasma exposure; 48 h after 4th oral dose of 100 mg/kg", "value": "1.4 ± 1.1", "unit": "µM"}, {"measurement": "trough plasma concentrations", "setting": "BKI-1294 plasma exposure; 48 h after 5th oral dose of 100 mg/kg", "value": "1.3 ± 0.8", "unit": "µM"}, {"measurement": "plasma protein binding (bound)", "setting": "[1]", "value": 85, "unit": "%"}, {"measurement": "plasma protein binding (bound)", "setting": "[2]", "value": 85, "unit": "%"}, {"measurement": "plasma protein binding (bound)", "setting": "[3]", "value": 52, "unit": "%"}, {"measurement": "plasma protein binding (bound)", "setting": "[4]", "value": 85, "unit": "%"}, {"measurement": "safety of oral administration", "setting": "[5]; N. caninum-infected pregnant sheep, oral 100 mg/kg x5", "value": "safe"}, {"measurement": "Diarrhoea, bloody stools, and behavioural disorders", "setting": "[5]; oral 100 mg/kg, 5 doses every other day, pregnant sheep", "value": "not observed"}, {"measurement": "rectal temperatures versus infected/untreated group", "setting": "[6]", "value": "significantly lower increase in rectal temperatures"}, {"measurement": "IFNγ levels versus infected/untreated group", "setting": "IFNγ; day 7 pi, blood stimulated with N. caninum antigen, P < 0.0001", "value": "higher IFNγ levels"}, {"measurement": "IFNγ levels relative to infected/untreated group", "setting": "IFNγ; days 14, 21 and 28 pi, not significant", "value": "approximately 10 fold"}, {"measurement": "IgG levels against N. caninum soluble antigens versus infected/untreated group", "setting": "[7]; days 14, 21 and 28 pi", "value": "lower antibody response"}, {"measurement": "IgG levels against N. caninum soluble antigens versus infected/untreated group", "setting": "[7]; from day 35 pi onwards", "value": "no significant differences"}, {"measurement": "anti-NcSAG1 IgG levels versus infected/untreated group", "setting": "NcSAG1", "value": "lower anti-NcSAG1 IgG levels"}, {"measurement": "median day of foetal death", "setting": "[8]; G1 infected/treated (G2: 45)", "value": 44, "unit": "day pi"}, {"measurement": "foetal mortality (sheep whose foetuses died, 7 out of 8)", "setting": "[8]; G1 infected/treated, same in G2 untreated", "value": 87, "unit": "%"}, {"measurement": "foetal survival rate versus infected/untreated group", "setting": "[8]; log-rank test", "value": "no significant differences"}, {"measurement": "parasite burden in placentomes versus infected/untreated group", "setting": "Neospora caninum", "value": "No significant differences"}, {"measurement": "efficacy against abortion", "setting": "[9]", "value": 71, "unit": "%"}, {"measurement": "efficacy against vertical transmission", "setting": "[9]", "value": 53, "unit": "%"}, {"measurement": "IC50", "setting": "Nc-Spain7 isolate", "value": "270 ± 20", "unit": "nM"}, {"measurement": "CNS crossing", "setting": "[10]", "value": 30, "unit": "%"}, {"measurement": "bioavailability lower than BKI-1553", "setting": "[10]", "value": 30, "unit": "fold"}, {"measurement": "plasma clearance", "setting": "[10]", "value": "high plasma clearance"}, {"measurement": "PPB in mice", "setting": "[11]", "value": 85, "unit": "%"}, {"measurement": "safety of repeated oral administration", "setting": "[12]", "value": "safe, both locally and systemically"}]}
